Consider 6 compounds from ChEMBL document CHEMBL2321795, “Solubility-driven optimization of (pyridin-3-yl) benzoxazinyl-oxazolidinones leading to a promising antibacterial agent” (J Med Chem, 2013).

The target in one series is hERG (KCNH2) (Homo sapiens, UniProt Q12809). Put plainly: Inhibition of human ERG at 30 uM relative to control.
A further series has as its system Enterococcus faecium. The series is described as follows: Antibacterial activity against linezolid-resistant Enterococcus faecium after 16 hrs by NCCLS agar dilution method. Type of series: functional. The procedure, abridged:
(§1)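 Agar dilution MIC. Stocks were 320 μg/mL in 50% aqueous DMSO, 2-fold serially diluted in sterile water, then diluted 10-fold into Mueller–Hinton agar to give 16–0.03125 μg/mL final. Organisms were grown in MH broth at 35 °C for 8 h and adjusted to 0.5 McFarland. They were spotted onto drug-containing plates with a multipoint inoculator and incubated at 35 °C for 16 h. Linezolid was the positive control.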
Background: Agar dilution tests growth on a series of plates holding different concentrations.

For series [1], the system named is Enterococcus faecalis. The series is described as follows: Antibacterial activity against linezolid-resistant Enterococcus faecalis after 16 hrs by NCCLS agar dilution method. In kind it is functional. The procedure, abridged:
as §1

In series [2] the test system is Staphylococcus epidermidis. Put plainly: Antibacterial activity against linezolid-resistant Staphylococcus epidermidis after 16 hrs by NCCLS agar dilution method. Type of series: functional. The procedure, abridged:
as §1

The subject of series [3] is Staphylococcus aureus. Put plainly: Antibacterial activity against linezolid-resistant Staphylococcus aureus after 16 hrs by NCCLS agar dilution method. In kind it is functional. Put shortly:
as §1

In series [4] the test system is Staphylococcus aureus. Put plainly: Antibacterial activity against Staphylococcus aureus ATCC 29213 after 16 hrs by NCCLS agar dilution method. In kind it is functional. The following applies: ATCC 29213, 16 h. Put shortly:
as §1

Series [5] concerns Enterococcus faecalis. The series is described as follows: Antibacterial activity against Enterococcus faecalis after 16 hrs by NCCLS agar dilution method. In kind it is functional. The procedure, abridged: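 Agar dilution MIC per NCCLS, 6 E. faecalis strains. Stock was 320 μg/mL in 50% water/DMSO, serially 2-fold diluted in sterile water, then 10-fold into Mueller–Hinton agar to give 16–0.03125 μg/mL final. Inocula came from MH broth cultures grown 8 h at 35 °C, adjusted to 0.5 McFarland and spotted by multipoint inoculator. Plates were read after 16 h at 35 °C.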

In another series the test system is Streptococcus pneumoniae. Put plainly: Antibacterial activity against penicillin-resistant Streptococcus pneumoniae after 16 hrs by NCCLS agar dilution method. In kind it is functional. Put shortly: as §1
Series [6] concerns Staphylococcus epidermidis. Put plainly: Antibacterial activity against methicillin-resistant Staphylococcus epidermidis after 16 hrs by NCCLS agar dilution method. Type of series: functional. Put shortly: as §1
Series [7] relates to Staphylococcus epidermidis. The series is described as follows: Antibacterial activity against methicillin-sensitive Staphylococcus epidermidis after 16 hrs by NCCLS agar dilution method. In kind it is functional. The procedure, abridged: as §1
Series [8] concerns Staphylococcus aureus. Put plainly: Antibacterial activity against methicillin-resistant Staphylococcus aureus after 16 hrs by NCCLS agar dilution method. Type of series: functional. Put shortly:
as §1

Series [9] relates to Staphylococcus aureus. The series is described as follows: Antibacterial activity against methicillin-sensitive Staphylococcus aureus after 16 hrs by NCCLS agar dilution method. Type of series: functional. Put shortly:
as §1

Series [10] has as its target Voltage-gated inwardly rectifying potassium channel KCNH2 (Homo sapiens, UniProt Q12809).
Series [11] concerns Staphylococcus aureus. Put plainly: Antibacterial activity against methicillin-sensitive Staphylococcus aureus ATCC 19636 infected in iv dosed systemic infection mouse model administered 1 hr post infection measured after 48 hrs. In kind it is functional. The following applies: ATCC 19636, iv. Put shortly: (§2)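 Female ICR mice weighing 20–22 g, six per group, received 0.5 mL of 10⁷–10⁸ CFU/mL S. aureus intraperitoneally as a lethal systemic challenge. Dosing was oral or intravenous 1 h post-infection at 2.5, 5, 10 and 20 mg/kg, with linezolid as comparator.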

Series [12] concerns Staphylococcus aureus. The series is described as follows: Antibacterial activity against methicillin-sensitive Staphylococcus aureus ATCC 19636 infected in po dosed systemic infection mouse model administered 1 hr post infection measured after 48 hrs. The following applies: ATCC 19636, po. Type of series: functional. Put shortly:
as §2

Series [13] is described as follows: Cmax in Sprague-Dawley rat at 50 mg/kg, po by LC-MS analysis. The following applies: in vivo. On the set-up: dose 50 mg/kg, route oral. In kind it is ADME, organism-based. Put shortly: (§3)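 Rats were dosed orally or by intravenous injection. For prodrugs, all parameters were based on the active parent antibacterial detected in plasma, and each prodrug dose was also given as an equivalent parent dose. Parameters were Cmax, Tmax, elimination T1/2, AUC from the concentration–time curve, clearance and oral bioavailability F.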

A short description of series [14]: AUC in Sprague-Dawley rat at 50 mg/kg, po by LC-MS analysis. In kind it is ADME, organism-based. On the set-up: dose 50 mg/kg, route oral. The settings on record: plasma. Put shortly:
as §3

A short description of series [15]: Elimination half life in Sprague-Dawley rat at 50 mg/kg, po by LC-MS analysis. The settings on record: in vivo, read-out: beta t1/2 (converted). Type of series: ADME, organism-based. The arrangement: dose 50 mg/kg, route oral. Put shortly:
as §3

Series [16] can be described thus: Tmax in Sprague-Dawley rat at 50 mg/kg, po by LC-MS analysis. The following applies: in vivo. In kind it is ADME, organism-based. On the set-up: dose 50 mg/kg, route oral. The procedure, abridged:
as §3

Converted amounts (≈) assume the structure as drawn. Bounds are passed on as bounds.

Sequence of hERG (KCNH2) (Q12809 whole entry): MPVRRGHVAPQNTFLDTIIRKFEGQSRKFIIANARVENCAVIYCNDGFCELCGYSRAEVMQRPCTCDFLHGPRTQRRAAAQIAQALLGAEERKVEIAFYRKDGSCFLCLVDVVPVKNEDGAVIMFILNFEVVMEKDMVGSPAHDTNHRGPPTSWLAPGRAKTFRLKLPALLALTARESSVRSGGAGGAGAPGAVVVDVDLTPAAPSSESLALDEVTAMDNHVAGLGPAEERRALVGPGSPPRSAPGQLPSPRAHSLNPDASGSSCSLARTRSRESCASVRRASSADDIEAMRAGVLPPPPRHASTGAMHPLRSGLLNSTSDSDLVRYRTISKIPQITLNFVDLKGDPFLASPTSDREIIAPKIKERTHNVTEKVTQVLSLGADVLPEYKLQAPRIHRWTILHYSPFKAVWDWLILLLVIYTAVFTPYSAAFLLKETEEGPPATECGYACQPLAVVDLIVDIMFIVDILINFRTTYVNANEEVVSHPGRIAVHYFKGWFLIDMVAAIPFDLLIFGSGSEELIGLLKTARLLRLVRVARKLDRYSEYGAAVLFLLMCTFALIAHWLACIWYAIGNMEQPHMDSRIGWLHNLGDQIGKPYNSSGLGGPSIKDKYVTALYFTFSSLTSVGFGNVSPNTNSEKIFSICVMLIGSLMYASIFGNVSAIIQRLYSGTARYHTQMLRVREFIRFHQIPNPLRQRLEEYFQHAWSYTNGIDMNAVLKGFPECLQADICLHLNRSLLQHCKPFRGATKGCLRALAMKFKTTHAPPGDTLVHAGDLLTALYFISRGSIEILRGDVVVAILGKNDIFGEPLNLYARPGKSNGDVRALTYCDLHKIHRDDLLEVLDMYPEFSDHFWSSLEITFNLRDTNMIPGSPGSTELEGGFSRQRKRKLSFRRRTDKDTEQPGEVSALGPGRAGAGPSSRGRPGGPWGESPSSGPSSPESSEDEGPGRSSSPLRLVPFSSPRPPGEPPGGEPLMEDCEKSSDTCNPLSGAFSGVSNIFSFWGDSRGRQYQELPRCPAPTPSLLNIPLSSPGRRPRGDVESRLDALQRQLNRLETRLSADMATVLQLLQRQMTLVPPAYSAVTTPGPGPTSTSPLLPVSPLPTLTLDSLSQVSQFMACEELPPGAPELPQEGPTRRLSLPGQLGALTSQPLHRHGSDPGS
Sequence of Voltage-gated inwardly rectifying potassium channel KCNH2 (Q12809 whole entry): as above

What is called inhibition is the percentage by which the read-out fell short of the control. A higher inhibition goes with a response far below the control. What is called MIC is the lowest concentration that inhibits growth of the organism. Read a low MIC as greater potency. Take `C[C@@H](O)C(=O)c1ccc(-c2ccc3c(c2)OC[C@H]2[C@H](CO)OC(=O)N32)cn1`: the inhibition at 30 µM at hERG (KCNH2) worked out at 18.4%. Further, the minimal inhibitory concentration (MIC) worked out at 4 µg/mL (≈ 10.8 µM) with Enterococcus faecium; 4 µg/mL (≈ 10.8 µM) against Enterococcus faecalis [1]; 4 µg/mL (≈ 10.8 µM) in series [2]; 8 µg/mL (≈ 21.6 µM) with Staphylococcus aureus [3]; 0.25 µg/mL (≈ 0.675 µM) in the series on Staphylococcus aureus [4]; 1 µg/mL (≈ 2.7 µM) with Enterococcus faecalis [5]. The MIC came out at 0.25 µg/mL (≈ 0.675 µM) in the series with Streptococcus pneumoniae; 0.125 µg/mL (≈ 0.338 µM) in series [6]; 0.125 µg/mL (≈ 0.338 µM) in series [7]; 0.125 µg/mL (≈ 0.338 µM) against Staphylococcus aureus [8]; 0.25 µg/mL (≈ 0.675 µM) against Staphylococcus aureus [9].

In general, IC50 refers to the concentration that gives 50% inhibition. The low end stands for greater potency in that assay, the high end for weaker potency in that assay. Compound `CC(=O)NC[C@@H]1OC(=O)N2c3ccc(-c4ccc(C#N)nc4)cc3OC[C@@H]12` displayed an IC50 in series [10] of 2.78 µM.

`O=C1O[C@@H](CO)[C@@H]2COc3cc(-c4ccc(C(O)CO)nc4)ccc3N12` (stereo not given in full): the MIC against Enterococcus faecium amounted to 4 µg/mL (≈ 11.2 µM); in the series on Enterococcus faecalis [1], 4 µg/mL (≈ 11.2 µM); in series [2] it was 8 µg/mL (≈ 22.3 µM); in the series with Staphylococcus aureus [3], 16 µg/mL (≈ 44.6 µM); against Staphylococcus aureus [4], 0.5 µg/mL (≈ 1.4 µM); with Enterococcus faecalis [5], 1 µg/mL (≈ 2.79 µM). Further, the minimal inhibitory concentration (MIC) (in the series on Streptococcus pneumoniae; in [6]; in [7]; against Staphylococcus aureus [8]; in the series with Staphylococcus aureus [9]) was 0.5 µg/mL (≈ 1.4 µM) each time.

As a reminder, the ED50 is the dose that gives a 50% effect, or the effect in half of the subjects. A higher ED50 goes with a need for a large dose. `CC(=O)NC[C@H]1CN(c2ccc(N3CCOCC3)c(F)c2)C(=O)O1` [LINEZOLID]: the MIC was 16 µg/mL (≈ 47.4 µM) against Enterococcus faecium; 8 µg/mL (≈ 23.7 µM) in series [2]; more than 8 µg/mL with Staphylococcus aureus [3]; 1 µg/mL (≈ 2.96 µM) in the series on Staphylococcus aureus [4]; 2 µg/mL (≈ 5.93 µM) in series [6]; 1 µg/mL (≈ 2.96 µM) in series [7]. Moreover, the MIC in the series on Staphylococcus aureus [8] and in the series on Staphylococcus aureus [9] was 1 µg/mL (≈ 2.96 µM) each time. For the same compound, the ED50 in the series on Staphylococcus aureus [11] came to 7.07 mg/kg; in the series on Staphylococcus aureus [12], 8.28 mg/kg.

Take `O=C1OCCN1c1ccc(-c2ccc3c(c2)OC[C@H]2[C@H](CO)OC(=O)N32)cn1`: the MIC was found to be 4 µg/mL (≈ 10.4 µM) against Enterococcus faecium; 4 µg/mL (≈ 10.4 µM) in the series with Enterococcus faecalis [1]; 2 µg/mL (≈ 5.22 µM) in series [2]; 16 µg/mL (≈ 41.7 µM) in the series on Staphylococcus aureus [3]; 0.5 µg/mL (≈ 1.3 µM) against Staphylococcus aureus [4]; 1 µg/mL (≈ 2.61 µM) with Enterococcus faecalis [5]. The MIC (against Streptococcus pneumoniae; in series [6]; in [7]; against Staphylococcus aureus [8]; in the series with Staphylococcus aureus [9]) was 0.5 µg/mL (≈ 1.3 µM) throughout.

Broadly, the Cmax is the highest concentration seen after dosing. What is called AUC is the area under the concentration-time curve, a measure of exposure. A higher AUC goes with more exposure. Usually Tmax stands for the time from dosing to the highest level. In turn, `N#Cc1ccc(-c2ccc3c(c2)OC[C@H]2[C@H](CO)OC(=O)N32)cn1` had a Cmax in series [13] of 3020 ng/mL. Further, the minimal inhibitory concentration (MIC) with Enterococcus faecium was found to be 2 µg/mL (≈ 6.19 µM); in the series with Enterococcus faecalis [1], 2 µg/mL (≈ 6.19 µM); in series [2], 4 µg/mL (≈ 12.4 µM); in the series on Staphylococcus aureus [3], 4 µg/mL (≈ 12.4 µM); in the series with Staphylococcus aureus [4], 0.25 µg/mL (≈ 0.773 µM); in the series with Enterococcus faecalis [5], 1 µg/mL (≈ 3.09 µM). The MIC against Streptococcus pneumoniae came to 0.25 µg/mL (≈ 0.773 µM); in [6], 0.125 µg/mL (≈ 0.387 µM); in series [7], 0.25 µg/mL (≈ 0.773 µM); in the series with Staphylococcus aureus [8] it was 0.25 µg/mL (≈ 0.773 µM); against Staphylococcus aureus [9], 0.25 µg/mL (≈ 0.773 µM). In addition, the AUC in series [14] was 33400 ng·h/mL. In addition, in series [15], the half-life is 4.69 h. In addition, the Tmax in series [16] worked out at 4.5 h.
